Reference: ChEMBL document CHEMBL1275468, “Plasmid-mediated qnrB2 and carbapenemase gene bla(KPC-2) carried on the same plasmid in carbapenem-resistant ciprofloxacin-susceptible Enterobacter cloacae isolates” (2008)
In brackets after ≈: the same amount, converted by molar mass.

Assays:
Type in all cases: functional
Enterobacter cloacae [1] = assay: Antimicrobial activity against Enterobacter cloacae isolate 837 containing PFGE genetic clone B expressing qnrB2 and beta-lactamase KPC-2 and SHV-12 gene by Etest
Enterobacter cloacae [2] = assay: Antimicrobial activity against Enterobacter cloacae isolate 293 containing PFGE genetic clone A expressing qnrB2 and beta-lactamase KPC-2 and SHV-12 gene by Etest
Enterobacter cloacae [3] = assay: Antimicrobial activity against Enterobacter cloacae isolate 625 containing PFGE genetic clone A expressing qnrB2 and beta-lactamase KPC-2 and SHV-12 gene by Etest
Enterobacter cloacae [4] = assay: Antimicrobial activity against Enterobacter cloacae isolate 185 containing PFGE genetic clone A expressing qnrB2 aac(6')-Ib-cr and beta-lactamase KPC-2 and SHV-12 gene by Etest
Enterobacter cloacae [5] = assay: Antimicrobial activity against Enterobacter cloacae isolate 781 containing PFGE genetic clone B expressing qnrB2 and beta-lactamase KPC-2 and SHV-12 gene by Etest
Escherichia coli [6] = assay: Antimicrobial activity against Escherichia coli T-622 harboring expressing qnrB2 and beta-lactamase KPC-2 and SHV-12 gene by Etest
Method in brief: (§1)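 MIC read by Etest. Strains are E. coli GeneHogs (recA1) transformants. Plasmid DNA from clinical E. cloacae isolates was introduced by electroporation. Transformants were selected on LB agar with 100 μg/ml ampicillin, then PCR-screened for blaKPC, blaSHV and qnr genes.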

Enterobacter cloacae [7] = assay: Antimicrobial activity against Enterobacter cloacae isolate 622 containing PFGE genetic clone A expressing qnrB2 and beta-lactamase KPC-2 and SHV-12 gene by Etest
Escherichia coli [8] = assay: Antimicrobial activity against Escherichia coli T-625 harboring expressing qnrB2 and beta-lactamase KPC-2 and SHV-12 gene by Etest; method in brief: as §1
Enterobacter cloacae [9] = assay: Antimicrobial activity against Enterobacter cloacae isolate 533 containing PFGE genetic clone A expressing qnrB2 and beta-lactamase KPC-2 and SHV-12 gene by Etest
Enterobacter cloacae [10] = assay: Antimicrobial activity against Enterobacter cloacae isolate 658 containing PFGE genetic clone B expressing qnrB2 and beta-lactamase KPC-2 and SHV-12 gene by Etest
Escherichia coli [11] = assay: Antimicrobial activity against Escherichia coli GeneHogs by Etest
Method in brief: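 MIC read by Etest on the plasmid-free electroporation recipient, E. coli GeneHogs (recA1 mutant).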

Enterobacter cloacae [12] = assay: Antimicrobial activity against Enterobacter cloacae isolate 1 containing PFGE genetic clone A expressing qnrB2 and beta-lactamase KPC-2 and SHV-12 gene by Etest
Escherichia coli [13] = assay: Antimicrobial activity against Escherichia coli T-781 harboring expressing qnrB2 and beta-lactamase KPC-2 and SHV-12 gene by Etest; method in brief: as §1
Enterobacter cloacae [14] = assay: Antimicrobial activity against Enterobacter cloacae isolate 4469 containing PFGE genetic clone C expressing qnrB2 and beta-lactamase KPC-2 and SHV-12 gene by Etest
Enterobacter cloacae [15] = assay: Antimicrobial activity against Enterobacter cloacae isolate 656 containing PFGE genetic clone A expressing beta-lactamase KPC-2 and SHV-12 gene by Etest
Enterobacter cloacae [16] = assay: Antimicrobial activity against Enterobacter cloacae isolate 649 containing PFGE genetic clone B expressing qnrB2 and beta-lactamase KPC-2 and SHV-12 gene by Etest
Enterobacter cloacae [17] = assay: Antimicrobial activity against Enterobacter cloacae isolate 151 containing PFGE genetic clone A expressing qnrB2 and beta-lactamase KPC-2 gene by Etest
Enterobacter cloacae [18] = assay: Antimicrobial activity against Enterobacter cloacae isolate 140 containing PFGE genetic clone A expressing beta-lactamase KPC-2 and SHV-12 gene by Etest
Enterobacter cloacae [19] = assay: Antimicrobial activity against Enterobacter cloacae isolate 18 containing PFGE genetic clone A expressing qnrB2 and beta-lactamase KPC-2 and SHV-12 gene by Etest

## CC(C)(O/N=C(\C(=O)N[C@@H]1C(=O)N2C(C(=O)[O-])=C(C[n+]3ccccc3)CS[C@H]12)c1csc(N)n1)C(=O)O [CEFTAZIDIME]
Enterobacter cloacae [1]
  MIC: ≥ 64 µg/mL
Enterobacter cloacae [2]
  MIC: ≥ 64 µg/mL
Enterobacter cloacae [3]
  MIC: ≥ 64 µg/mL
Enterobacter cloacae [4]
  MIC: ≥ 64 µg/mL
Enterobacter cloacae [5]
  MIC: ≥ 64 µg/mL
Escherichia coli [6]
  MIC: 32 µg/mL (≈ 58.5 µM)
Enterobacter cloacae [7]
  MIC: ≥ 64 µg/mL
Escherichia coli [8]
  MIC: 32 µg/mL (≈ 58.5 µM)
Enterobacter cloacae [9]
  MIC: ≥ 64 µg/mL
Enterobacter cloacae [10]
  MIC: ≥ 64 µg/mL
Escherichia coli [11]
  MIC: ≤ 1 µg/mL
Enterobacter cloacae [12]
  MIC: ≥ 64 µg/mL
Escherichia coli [13]
  MIC: 32 µg/mL (≈ 58.5 µM)
Enterobacter cloacae [14]
  MIC: ≥ 64 µg/mL
Enterobacter cloacae [15]
  MIC: ≥ 64 µg/mL
Enterobacter cloacae [16]
  MIC: ≥ 64 µg/mL
Enterobacter cloacae [17]
  MIC: 16 µg/mL (≈ 29.3 µM)
Enterobacter cloacae [18]
  MIC: ≥ 64 µg/mL
Enterobacter cloacae [19]
  MIC: ≥ 64 µg/mL

## C[C@H]1COc2c(N3CCN(C)CC3)c(F)cc3c(=O)c(C(=O)O)cn1c23.C[C@H]1COc2c(N3CCN(C)CC3)c(F)cc3c(=O)c(C(=O)O)cn1c23.O [LEVOFLOXACIN]
Enterobacter cloacae [1]
  MIC: 0.75 µg/mL
Enterobacter cloacae [2]
  MIC: 0.75 µg/mL
Enterobacter cloacae [3]
  MIC: 0.5 µg/mL
Enterobacter cloacae [4]
  MIC: 0.5 µg/mL
Enterobacter cloacae [5]
  MIC: 0.5 µg/mL
Escherichia coli [6]
  MIC: 0.023 µg/mL
Enterobacter cloacae [7]
  MIC: 0.5 µg/mL
Escherichia coli [8]
  MIC: 0.094 µg/mL
Enterobacter cloacae [9]
  MIC: 0.38 µg/mL
Enterobacter cloacae [10]
  MIC: 1 µg/mL
Enterobacter cloacae [12]
  MIC: 0.38 µg/mL
Escherichia coli [13]
  MIC: 0.047 µg/mL
Enterobacter cloacae [14]
  MIC: 0.5 µg/mL
Enterobacter cloacae [15]
  MIC: 0.5 µg/mL
Enterobacter cloacae [16]
  MIC: 0.75 µg/mL
Enterobacter cloacae [17]
  MIC: 0.5 µg/mL
Enterobacter cloacae [18]
  MIC: 0.094 µg/mL
Enterobacter cloacae [19]
  MIC: 0.5 µg/mL

## NCC[C@H](O)C(=O)N[C@@H]1C[C@H](N)[C@@H](O[C@H]2O[C@H](CN)[C@@H](O)[C@H](O)[C@H]2O)[C@H](O)[C@H]1O[C@H]1O[C@H](CO)[C@@H](O)[C@H](N)[C@H]1O [AMIKACIN]
Enterobacter cloacae [1]
  MIC: 32 µg/mL (≈ 54.6 µM)
Enterobacter cloacae [2]
  MIC: 16 µg/mL (≈ 27.3 µM)
Enterobacter cloacae [3]
  MIC: ≤ 2 µg/mL
Enterobacter cloacae [4]
  MIC: ≤ 2 µg/mL
Enterobacter cloacae [5]
  MIC: ≤ 2 µg/mL
Escherichia coli [6]
  MIC: ≤ 2 µg/mL
Enterobacter cloacae [7]
  MIC: ≤ 2 µg/mL
Escherichia coli [8]
  MIC: ≤ 2 µg/mL
Enterobacter cloacae [9]
  MIC: ≤ 2 µg/mL
Enterobacter cloacae [10]
  MIC: ≤ 2 µg/mL
Escherichia coli [11]
  MIC: ≤ 2 µg/mL
Enterobacter cloacae [12]
  MIC: ≤ 2 µg/mL
Escherichia coli [13]
  MIC: ≤ 2 µg/mL
Enterobacter cloacae [14]
  MIC: ≤ 2 µg/mL
Enterobacter cloacae [15]
  MIC: ≤ 2 µg/mL
Enterobacter cloacae [16]
  MIC: ≤ 2 µg/mL
Enterobacter cloacae [17]
  MIC: ≤ 2 µg/mL
Enterobacter cloacae [18]
  MIC: ≤ 2 µg/mL
Enterobacter cloacae [19]
  MIC: ≤ 2 µg/mL

## C[C@@H](O)[C@H]1C(=O)N2C(C(=O)O)=C(S[C@@H]3CN[C@H](C(=O)N(C)C)C3)[C@H](C)[C@H]12 [MEROPENEM]
Enterobacter cloacae [1]
  MIC: 6 µg/mL (≈ 15.6 µM)
Enterobacter cloacae [2]
  MIC: 8 µg/mL (≈ 20.9 µM)
Enterobacter cloacae [3]
  MIC: 6 µg/mL (≈ 15.6 µM)
Enterobacter cloacae [4]
  MIC: 24 µg/mL (≈ 62.6 µM)
Enterobacter cloacae [5]
  MIC: > 32 µg/mL
Escherichia coli [6]
  MIC: 3 µg/mL (≈ 7.82 µM)
Enterobacter cloacae [7]
  MIC: 8 µg/mL (≈ 20.9 µM)
Escherichia coli [8]
  MIC: 3 µg/mL (≈ 7.82 µM)
Enterobacter cloacae [9]
  MIC: 2 µg/mL (≈ 5.22 µM)
Enterobacter cloacae [10]
  MIC: 24 µg/mL (≈ 62.6 µM)
Escherichia coli [11]
  MIC: 0.016 µg/mL (≈ 0.0417 µM)
Enterobacter cloacae [12]
  MIC: 2 µg/mL (≈ 5.22 µM)
Escherichia coli [13]
  MIC: 2 µg/mL (≈ 5.22 µM)
Enterobacter cloacae [14]
  MIC: 8 µg/mL (≈ 20.9 µM)
Enterobacter cloacae [15]
  MIC: 6 µg/mL (≈ 15.6 µM)
Enterobacter cloacae [16]
  MIC: 4 µg/mL (≈ 10.4 µM)
Enterobacter cloacae [17]
  MIC: > 32 µg/mL
Enterobacter cloacae [18]
  MIC: 4 µg/mL (≈ 10.4 µM)
Enterobacter cloacae [19]
  MIC: > 32 µg/mL

## CCn1cc(C(=O)O)c(=O)c2ccc(C)nc21 [NALIDIXIC ACID]
Enterobacter cloacae [1]
  MIC: 16 µg/mL (≈ 68.9 µM)
Enterobacter cloacae [2]
  MIC: 16 µg/mL (≈ 68.9 µM)
Enterobacter cloacae [3]
  MIC: 16 µg/mL (≈ 68.9 µM)
Enterobacter cloacae [4]
  MIC: 16 µg/mL (≈ 68.9 µM)
Enterobacter cloacae [5]
  MIC: 16 µg/mL (≈ 68.9 µM)
Escherichia coli [6]
  MIC: 2 µg/mL (≈ 8.61 µM)
Enterobacter cloacae [7]
  MIC: 16 µg/mL (≈ 68.9 µM)
Escherichia coli [8]
  MIC: 4 µg/mL (≈ 17.2 µM)
Enterobacter cloacae [9]
  MIC: 16 µg/mL (≈ 68.9 µM)
Enterobacter cloacae [10]
  MIC: 16 µg/mL (≈ 68.9 µM)
Escherichia coli [11]
  MIC: 2 µg/mL (≈ 8.61 µM)
Enterobacter cloacae [12]
  MIC: 16 µg/mL (≈ 68.9 µM)
Escherichia coli [13]
  MIC: 2 µg/mL (≈ 8.61 µM)
Enterobacter cloacae [14]
  MIC: 16 µg/mL (≈ 68.9 µM)
Enterobacter cloacae [15]
  MIC: 16 µg/mL (≈ 68.9 µM)
Enterobacter cloacae [16]
  MIC: 16 µg/mL (≈ 68.9 µM)
Enterobacter cloacae [17]
  MIC: 16 µg/mL (≈ 68.9 µM)
Enterobacter cloacae [18]
  MIC: 4 µg/mL (≈ 17.2 µM)
Enterobacter cloacae [19]
  MIC: 16 µg/mL (≈ 68.9 µM)

## GENTAMICIN
Enterobacter cloacae [1]
  MIC: > 16 µg/mL
Enterobacter cloacae [2]
  MIC: > 16 µg/mL
Enterobacter cloacae [3]
  MIC: > 16 µg/mL
Enterobacter cloacae [4]
  MIC: > 16 µg/mL
Enterobacter cloacae [5]
  MIC: > 16 µg/mL
Escherichia coli [6]
  MIC: > 16 µg/mL
Enterobacter cloacae [7]
  MIC: > 16 µg/mL
Escherichia coli [8]
  MIC: > 16 µg/mL
Enterobacter cloacae [9]
  MIC: > 16 µg/mL
Enterobacter cloacae [10]
  MIC: > 16 µg/mL
Escherichia coli [11]
  MIC: < 1 µg/mL
Enterobacter cloacae [12]
  MIC: > 16 µg/mL
Escherichia coli [13]
  MIC: > 16 µg/mL
Enterobacter cloacae [14]
  MIC: > 16 µg/mL
Enterobacter cloacae [15]
  MIC: > 16 µg/mL
Enterobacter cloacae [16]
  MIC: > 16 µg/mL
Enterobacter cloacae [17]
  MIC: > 16 µg/mL
Enterobacter cloacae [18]
  MIC: > 16 µg/mL
Enterobacter cloacae [19]
  MIC: > 16 µg/mL

## C[C@H]1[C@H](NC(=O)/C(=N\OC(C)(C)C(=O)O)c2csc(N)n2)C(=O)N1S(=O)(=O)O [AZTREONAM]
Escherichia coli [6]
  MIC: ≥ 64 µg/mL
Escherichia coli [8]
  MIC: ≥ 64 µg/mL
Escherichia coli [11]
  MIC: ≤ 1 µg/mL
Escherichia coli [13]
  MIC: 32 µg/mL (≈ 73.5 µM)
